According to the array DNA melting data of Ke et al. (doi:10.1101/2024.01.08.574731):

How the values were obtained:
[1] = folding enthalpy; higher = less favourable; fluorescence melt of hairpins on a sequencing array, two-state fit; settings: sodium 0.088 M
Method in brief: (§1)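 Two-state fits, bootstrapped, provided melting temperature and folding enthalpy from Cy3 fluorescence normalised to pre-quench Cy3 and to control constructs. Library hairpins with annealed Cy3 and quencher oligos were imaged on a sequenced MiSeq flow cell in 50 mM Na-HEPES pH 8.0, 25 mM NaCl, at 2.5 °C intervals up to 60 °C. Four replicates were combined with inverse-variance weighting. A 9.35 °C upward shift was applied to fitted temperatures to match UV melts.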

[2] = melting temperature; fluorescence melt of hairpins on a sequencing array, two-state fit, raised by 9.35 °C to match UV melts; settings: sodium 0.088 M
Method in brief: as §1

Sequence	folding enthalpy [1]	Tm [2]
TCTCAGAAATGAGA (((((....)))))	-12.2 kcal/mol	31.1 °C
GCGACAGGAAACTGCCAC (.(.(((....))).).)	-9.04 kcal/mol	20.6 °C
GAGGAGCCGAAAGGCCTC (((..(((....))))))	-11.5 kcal/mol	41.9 °C
GCGGCGGGAAACCACCGC ((((.((....)).))))	-41.7 kcal/mol	60.3 °C
GTCTGAGGAAACTCGGAC (((.(((....))).)))	-36.2 kcal/mol	49.4 °C
CACCTGAAAAGGTG (((((....)))))	-23.8 kcal/mol	54.4 °C
GGCCGCGGAAACGCGACC ((.((((....)))).))	-19.7 kcal/mol	63.3 °C
GGGGAAGGAAACTTCCCC (((((((....)))))))	-30.4 kcal/mol	65 °C
GTATGTGGAAACACACAC ((.((((....)))).))	-17.1 kcal/mol	35.2 °C
GGCAACGAAAGTTCGCC ((((((....))).)))	-22.9 kcal/mol	51.6 °C
GACAATGGAAACATTGCC (.(((((....))))).)	-18.6 kcal/mol	38.2 °C
GATTGCGGAAACGCGATC (((.(((....))).)))	-30.7 kcal/mol	57.5 °C
GGCCTCGGAAACGAGACC ((.((((....)))).))	-31.3 kcal/mol	52.2 °C
GATGAAGGAAACTTCATC (((((((....)))))))	-40.9 kcal/mol	53.5 °C
GATCACTTGGGTGATC ((((((....))))))	-40 kcal/mol	57.1 °C
GACCGCGAAAGCGTGTC ((((((....))).)))	-21.2 kcal/mol	63.5 °C
GAGCGTGGAAACACACCC (.(.(((....))).).)	-18.9 kcal/mol	25.4 °C
GATCACCTCCGTGATC ((((((....))))))	-32.5 kcal/mol	55 °C
ACACAGAAATGTGT (((((....)))))	-14.7 kcal/mol	45.9 °C
GATCCAGCTCTGGATC ((((((....))))))	-41.1 kcal/mol	54 °C
GCTATAGCGAAAGCTAGC (((..(((....))))))	-18 kcal/mol	44.6 °C
GTCTACGAAAGTAAGAC ((((((....))).)))	-24.2 kcal/mol	46.5 °C
GCGTGATACGC ((((...))))	-22.2 kcal/mol	55.4 °C
CCGAGGAAACTCGG (((((....)))))	-23.9 kcal/mol	55.9 °C

Sequence	folding enthalpy [1]	Tm [2]
GGGGAAGGAAACTTCTCC ((.((((....)))).))	-35.5 kcal/mol	45.4 °C
GATCTGGGAAACCAGGTC ((.((((....)))).))	-25 kcal/mol	48.4 °C
GGGTGTGGAAACGCACCC (((((.(....).)))))	-45.2 kcal/mol	60 °C
GCCACCGAAAGGTGTGGC ((((((....)))..)))	-17.5 kcal/mol	58.2 °C
GTGGCCGAAAGGCTTCAC ((((((....)))..)))	-12.4 kcal/mol	33.6 °C
GTTGACGAAAGTCGGAAC ((((((....)))..)))	-8.87 kcal/mol	32.7 °C
GCCCTCGGAAACGAAGGC (((.(((....))).)))	-34.1 kcal/mol	46.6 °C
GTCAGCGAAAGCTGCGAC ((((((....)))..)))	-11.8 kcal/mol	55.2 °C
GATCTGTCTCCAGATC ((((((....))))))	-45.9 kcal/mol	48.4 °C
GTCGTCGAAAGACAAGAC ((((((....)))..)))	-20 kcal/mol	44.7 °C
GTCGCCGAAAGGCTTGAC ((((((....)))..)))	-12.1 kcal/mol	39.7 °C
GCAGATGGAAACATTTGC (((.(((....))).)))	-33.7 kcal/mol	44.5 °C
GCGAAGAATCGC ((((....))))	-11.4 kcal/mol	50.2 °C
GCAGACCGAAAGGTTTGC (((.(((....))).)))	-41.6 kcal/mol	63.4 °C
GATCCGCAGCGGATC ((((((...))))))	-54.5 kcal/mol	54.8 °C
GATCTGGAATCAGATC ((((((....))))))	-40.5 kcal/mol	54.3 °C
GCATTGCGAAAGCCACGC ((.(.((....)).).))	-8.66 kcal/mol	38.2 °C
GATCAAGATCTTGATC ((((((....))))))	-47.1 kcal/mol	49.9 °C
GATCGATCAGTCGATC ((((((....))))))	-43.1 kcal/mol	51.1 °C
GTACACGAAAGTGTTTAC ((((((....)))..)))	-9.29 kcal/mol	29 °C
GATCATTTGCATGATC ((((((....))))))	-34.4 kcal/mol	46.4 °C
GGTGGTGGAAACGCCACC (((((.(....).)))))	-35.4 kcal/mol	63.5 °C
GCGGTGCGAAAGCGCAGC ((.(.((....)).).))	-23.4 kcal/mol	64.1 °C
GATCAGCACCTGATC ((((((...))))))	-31.1 kcal/mol	48.3 °C

Sequence	folding enthalpy [1]	Tm [2]
GTCGATGGAAACATTGAC (((.(((....))).)))	-36.2 kcal/mol	48.3 °C
CGAACGGAAACGTGATCG ((((((....)))..)))	-19.6 kcal/mol	28.6 °C
GTGACAGCGAAAGCTCAC (((..(((....))))))	-21.6 kcal/mol	41.4 °C
GGTATCGAAAGATGGACC ((((((....)))..)))	-15.2 kcal/mol	28.9 °C
GCACCGGGAAACCGGCGC ((.((((....)))).))	-41.3 kcal/mol	59.6 °C
GATCCTTGAAAGGATC ((((((....))))))	-42.3 kcal/mol	51.9 °C
GTCTAAACGAAAGTTGAC (((..(((....))))))	-17.7 kcal/mol	34.5 °C
GATCCGGCTCCGGATC ((((((....))))))	-38.4 kcal/mol	59.1 °C
GATCATCCTAATGATC ((((((....))))))	-35 kcal/mol	49 °C
GCTACGCGAAAGCATTGC ((.(.((....)).).))	-12.7 kcal/mol	38.7 °C
CGGCTGCGGAAACGCCCG (((..(((....))))))	-18.5 kcal/mol	44.2 °C
GATAAACCGAAAGGTATC (((..(((....))))))	-13.9 kcal/mol	30 °C
GACACCGGAAACGACGTC (((..((....))..)))	-21.9 kcal/mol	29.4 °C
GACTCCGGAAACGGAACC (..((((....))))..)	-8.88 kcal/mol	26.1 °C
GTGCTAGCGAAAGCTCAC (((..(((....))))))	-9.59 kcal/mol	42.1 °C
GCGTTGCGAAAGCACAGC ((..(((....)))..))	-20.9 kcal/mol	51.1 °C
GAAACCGGAAACGGTCTC ((.((((....)))).))	-14.2 kcal/mol	35.5 °C
GATCTCGTTGAGATC ((((((...))))))	-37.8 kcal/mol	54.9 °C
GCCTGCGCGAAAGCGGGC (((..(((....))))))	-15.4 kcal/mol	55.5 °C
GTTCTCGGAAACGAGAGC (.(((((....))))).)	-27.5 kcal/mol	48.2 °C
GCGGGTACCCGC ((((....))))	-34.1 kcal/mol	67.7 °C
GCCGTAGGAAACTATGGC (((.(((....))).)))	-34 kcal/mol	51.3 °C
GGTTCGGCGAAAGCCACC (((..(((....))))))	-9.35 kcal/mol	28.7 °C
GCTTTCGAAAGAATAAGC ((((((....)))..)))	-21.6 kcal/mol	33.4 °C

Sequence	folding enthalpy [1]	Tm [2]
GATCGGACTTCCGATC ((((((....))))))	-42.3 kcal/mol	57.2 °C
GCCGAACGAAAGTTAGGC (((.(((....))).)))	-36.2 kcal/mol	60.9 °C
GTACGAGAAATCGTAC ((((((....))))))	-38.2 kcal/mol	54.3 °C
GTTTACGGAAACGTGAAC (((.(((....))).)))	-27.7 kcal/mol	46 °C
GAGTTACGAAAGTACTC (((.(((....))))))	-25.4 kcal/mol	43.2 °C
GATCCGAGGGCGGATC ((((((....))))))	-31.5 kcal/mol	55.3 °C
GACCCCGAAAGGGGAGTC ((((((....)))..)))	-9.87 kcal/mol	44.6 °C
GATCTACTTGTAGATC ((((((....))))))	-41.1 kcal/mol	56.2 °C
GCCAATGGAAACGTTGGC (((((.(....).)))))	-49.3 kcal/mol	53.7 °C
GATCTACGGATAGATC ((((((....))))))	-23.4 kcal/mol	37.8 °C
GATCCCTCAAGGGATC ((((((....))))))	-40 kcal/mol	60.9 °C
GCGGGCGAAAGCCCCCGC ((((((....)))..)))	-11.2 kcal/mol	52.1 °C
GATCATGTCATGATC ((((((...))))))	-32.5 kcal/mol	51.3 °C
GCAACAACGAAAGTTTGC (((..(((....))))))	-25 kcal/mol	36.1 °C
GCATAGCGAAAGCCATGC ((((.((....)).))))	-28.5 kcal/mol	53.3 °C
GCCCAAGGAAACTTAGGC (((.(((....))).)))	-21.9 kcal/mol	35.4 °C
GGATGTCCGAAAGGATCC (((..(((....))))))	-14.3 kcal/mol	32.2 °C
GATCAAAGGTTTGATC ((((((....))))))	-32.4 kcal/mol	44.8 °C
GTATACGAAAGTACTAC ((((((....))).)))	-13.1 kcal/mol	27.6 °C
GTATGCGGAAACGTGTAC (((..((....))..)))	-30.2 kcal/mol	39.4 °C
GCTTGACGAAAGTCCAGC (((.(((....))).)))	-26.6 kcal/mol	49.9 °C
